Published values of several laboratories.
Target: Cyclin-dependent kinase-like 5 (CDKL5, Homo sapiens, UniProt O76039)
One construct used (O76039 1-960): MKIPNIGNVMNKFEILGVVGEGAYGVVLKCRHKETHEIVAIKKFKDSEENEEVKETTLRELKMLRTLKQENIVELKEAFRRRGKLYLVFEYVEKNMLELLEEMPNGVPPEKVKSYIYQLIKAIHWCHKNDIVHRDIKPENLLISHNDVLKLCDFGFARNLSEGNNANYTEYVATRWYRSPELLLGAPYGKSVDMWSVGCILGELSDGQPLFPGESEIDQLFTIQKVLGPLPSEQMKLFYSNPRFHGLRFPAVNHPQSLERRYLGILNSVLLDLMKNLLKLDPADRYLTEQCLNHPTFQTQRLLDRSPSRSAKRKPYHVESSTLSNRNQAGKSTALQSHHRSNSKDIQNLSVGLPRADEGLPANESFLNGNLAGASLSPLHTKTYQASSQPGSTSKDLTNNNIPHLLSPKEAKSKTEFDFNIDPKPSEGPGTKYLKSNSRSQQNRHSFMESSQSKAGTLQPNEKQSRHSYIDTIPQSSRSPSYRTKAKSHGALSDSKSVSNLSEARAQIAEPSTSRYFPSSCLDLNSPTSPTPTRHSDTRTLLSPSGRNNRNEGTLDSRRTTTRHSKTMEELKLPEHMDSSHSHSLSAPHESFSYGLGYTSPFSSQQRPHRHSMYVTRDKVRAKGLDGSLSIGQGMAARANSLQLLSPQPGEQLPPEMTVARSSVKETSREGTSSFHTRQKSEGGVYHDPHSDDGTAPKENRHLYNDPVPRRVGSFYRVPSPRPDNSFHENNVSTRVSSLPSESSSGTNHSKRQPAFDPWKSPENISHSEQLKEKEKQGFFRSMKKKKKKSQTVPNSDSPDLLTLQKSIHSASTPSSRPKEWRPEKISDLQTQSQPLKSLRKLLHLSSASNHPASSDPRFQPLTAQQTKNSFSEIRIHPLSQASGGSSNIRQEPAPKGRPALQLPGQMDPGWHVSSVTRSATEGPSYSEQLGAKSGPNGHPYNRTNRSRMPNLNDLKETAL

SMILES	effect on	technique	concentration	remaining binding [%]
CN(C)c1nccc(-c2cnc3ncccn23)n1	binding		1 µM	88
COc1cnc(Nc2cccc(S(N)(=O)=O)c2)nc1N1CCN(c2ccccc2)CC1	binding	competition with immobilised ligand	1 µM	72
CC(C)CC(=O)N1CCc2nc(-c3ccc(Br)cc3)nc(N(C)Cc3ccccc3)c2C1	cell-free assay	competition with immobilised ligand	0.1 µM	100
N[C@H]1CCN(c2nccc(-c3cnn4ncccc34)n2)C1	binding		1 µM	100
COc1cnc(Nc2cccc(S(N)(=O)=O)c2)nc1N1CCN(c2ccccc2)C(=O)C1	binding	competition with immobilised ligand	1 µM	100
C[C@@H]1CCN(c2nccc(-c3cnn4ncccc34)n2)C1	binding		1 µM	86
O=C(NCc1ncc(C(F)(F)F)cc1Cl)c1ccc2c(c1)C1(CCS(=O)(=O)CC1)[C@H](C1CC1)N2S(=O)(=O)c1ccc(F)cc1	cell-free assay	competition with immobilised ligand	1 µM	78
C[C@@H](c1ccc(-n2cnc3c(N)ncnc32)cc1)N1CCc2nn(C)c(Cc3ccccc3)c2C1=O	binding	competition with immobilised ligand	0.1 µM	71
O=C(Nc1c[nH]nc1C(=O)NC1CCNCC1)c1cc(F)cc(F)c1	binding	competition with immobilised ligand	1 µM	0.2
O=C(NCCCN1CCOCC1)c1ccc(Nc2ncc(Cl)c(-c3ccc(Cl)s3)n2)cc1	binding	competition with immobilised ligand	1 µM	26
COc1ccnn2ncc(-c3ccnc(N(C)C)n3)c12	binding		1 µM	86
CC(=O)Nc1c(C(C)=O)c(=O)n(C)c2nc(-c3ccc(Cl)cc3Cl)c(-c3ccc(Cl)cc3)cc12	cell-free assay	competition with immobilised ligand	1 µM	100
C=CC(=O)N1CCC(C(=O)NCC(=O)N2CCN(c3nc(-c4cnc(N)nc4C(F)F)nc(N4CCOCC4)n3)CC2)CC1	binding	competition with immobilised ligand	1 µM	100
CC1=C(C#N)C(c2ccc3c(c2)c(NC(=O)c2ccccc2C)nn3C)C(C#N)=C(C)N1	binding	competition with immobilised ligand	1 µM	79
Cc1cnn2ncc(-c3ccnc(N(C)C)n3)c2c1	binding		1 µM	86
Cc1nccc(COC(=O)N2C[C@@H]3[C@@H](CNC(=O)c4ccc5[nH]nnc5c4)[C@@H]3C2)n1	cell-free assay	competition with immobilised ligand	1 µM	87
CN(CCCC(F)(F)F)c1nccc(-c2cnn3ncccc23)n1	binding		1 µM	100
Cc1cnc(Nc2ccc(C(=O)N3CCC(N4CCCC4)CC3)cc2)nc1-c1cc2ccccc2s1	binding	competition with immobilised ligand	1 µM	69
c1cncc(-c2cccc(Nc3nccc(NC4CCCCC4)n3)c2)c1	binding	competition with immobilised ligand	10 µM	38
O=C(NS(=O)(=O)c1ccc(NCC2CCOCC2)c([N+](=O)[O-])c1)c1ccc(N2CCN(Cc3ccc(C(F)(F)F)cc3-c3ccc(Cl)cc3)CC2)cc1Oc1cnc2[nH]ccc2c1	cell-free assay	competition with immobilised ligand	1 µM	74
O=C(c1ccc(Nc2ncc(Cl)c(-c3cc4ccccc4s3)n2)cc1)N1CCC(N2CCCC2)CC1	binding	competition with immobilised ligand	1 µM	32
